ChEMBL document CHEMBL1123464, “Analogues of platelet activating factor. 5. Multiple oxygen substitution of the alkoxy chain” (J Med Chem, 1986)

Columns and labels:
Rattus norvegicus = assay: Compound was evaluated in spontaneous hypertensive rats (SHR) for the intravenous dose required to decrease mean arterial blood pressure (MABP) 50 mmHg; type: functional, Artery
Method in brief: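 Spontaneously hypertensive rats, intravenous dosing; mean arterial blood pressure monitored; dose lowering MABP by 50 mmHg extrapolated from the dose-response curve.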

Oryctolagus cuniculus [1] = species on record: Oryctolagus cuniculus; assay: Compound was evaluated in rabbit-platelet rich plasma (PRP) for the molar concentration required to produce 50% of maximum aggregation; type: functional
Method in brief: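 Rabbit platelet-rich plasma; aggregation dose-response curves over 10^-4 to 10^-9 M, two to six replicates per dose level; EC50 is the molar concentration giving 50% of the compound's own maximum aggregation; n counts independent curve determinations.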

[2] = Ratio value is (MAPB/platelet EC50)*10e-8; type: functional
Method in brief: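 Selectivity index: intravenous hypotensive dose (SHR, 50 mmHg MABP drop) divided by rabbit PRP aggregation EC50; compared against racemic C16-PAF standard to judge separation of hypotensive and aggregatory effects.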

Oryctolagus cuniculus [3] = species on record: Oryctolagus cuniculus; assay: Compound was evaluated in rabbit-platelet rich plasma (PRP) for the maximum aggregation response observed 6.8*10e-6 molar concentration; type: functional
Oryctolagus cuniculus [4] = species on record: Oryctolagus cuniculus; assay: Compound was evaluated in rabbit-platelet rich plasma (PRP) for the maximum aggregation response observed at 1.9*10e-4 molar concentration; type: functional

| EC50 (Oryctolagus cuniculus [1]) [µM] | Compound | Dose (Rattus norvegicus) [mg/kg] | Ratio [2] | Max aggregation (Oryctolagus cuniculus [3]) | Max aggregation (Oryctolagus cuniculus [4]) |
| --- | --- | --- | --- | --- | --- |
| 0.13 | CCCCCCCCCCOCCOCCOCC(COP(=O)([O-])OCC[N+](C)(C)C)OC(C)=O (configuration not stated) | 0.0129 | 0.99 | – | 61 |
| 5.3 | COCCOCCOCCCCCCCCOCC(COP(=O)([O-])OCC[N+](C)(C)C)OC(C)=O (configuration not stated) | 0.0805 | 0.15 | – | 67 |

| Compound | EC50 (Oryctolagus cuniculus [1]) [µM] | Dose (Rattus norvegicus) [mg/kg] | Ratio [2] | Max aggregation (Oryctolagus cuniculus [3]) | Max aggregation (Oryctolagus cuniculus [4]) |
| --- | --- | --- | --- | --- | --- |
| CCCCCCCCCCCCCCCCOCC(COP(=O)([O-])OCC[N+](C)(C)C)OC(C)=O (configuration not stated) [PLATELET ACTIVATING FACTOR] | 0.0265 | 0.00125 | 0.47 | 71 | – |
